The list is not random: actives were taken first. Their share in the collection is about 2.6%.
esBAF inh: blocks esBAF chromatin remodeling in mouse ES cells | reporter increase, % at 12.5 µM | Bmi1-luciferase knock-in reporter, 24 h; 100% = twice the neutral-well signal | 2% of 350,000 active | AID 602393; in the data active = activation above about 40%; inconclusive = no clear call, values can overlap the other calls;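 also: a rise in the Bmi1 reporter signal indicates esBAF inhibition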
ASAP1 inh: ASAP1 ArfGAP inhibition. inhibition, % at 16.5 µM. 0.19% of 360,000 active. AID 624377. Q9ULH1. ASAP1-stimulated ARF1 GTP hydrolysis, GDP FP detection; in the data active = inhibition above about 25%
Target sequence (Q9ULH1 325-724 limits assumed): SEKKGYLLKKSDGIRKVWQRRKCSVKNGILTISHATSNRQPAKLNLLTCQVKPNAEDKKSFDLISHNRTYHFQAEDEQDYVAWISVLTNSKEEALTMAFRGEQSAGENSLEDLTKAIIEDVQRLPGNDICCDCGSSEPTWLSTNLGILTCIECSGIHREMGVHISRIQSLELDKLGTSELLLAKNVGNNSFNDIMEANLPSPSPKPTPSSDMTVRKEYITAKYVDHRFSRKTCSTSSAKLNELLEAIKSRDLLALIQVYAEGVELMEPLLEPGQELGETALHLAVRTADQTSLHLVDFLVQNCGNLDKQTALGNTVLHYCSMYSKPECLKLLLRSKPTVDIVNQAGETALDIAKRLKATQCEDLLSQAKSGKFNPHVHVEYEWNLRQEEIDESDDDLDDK
SMARCA2 act: activators of SMARCA2 function | MG213 cells, MMTV-luciferase reporter, dexamethasone, overnight | activation, % at 9.1 µM | 1% of 370,000 active | AID 652017; in the data active = activation above about 7.8%
ARFGAP1 inhibitor: inhibits rat ARF GTPase activating protein 1; Q62848; Arfgap1-stimulated ARF1 GTP hydrolysis, GDP FP detection; inhibition, % at 16.5 µM; 0.26% of 360,000 active;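 active = inhibition above a per-plate limit, mean inhibition of low control wells plus 3 SD, cut at about 25% in these data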
Target sequence (Q62848 1-136 limits assumed): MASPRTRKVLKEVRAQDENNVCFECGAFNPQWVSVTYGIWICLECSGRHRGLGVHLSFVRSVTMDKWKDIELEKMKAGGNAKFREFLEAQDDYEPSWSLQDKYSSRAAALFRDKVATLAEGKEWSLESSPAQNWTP
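Replicates: Single well per compound | Assay system: Truncated rat Arfgap1 GAP domain | Control set: No-Arfgap1 wells (100%) versus DMSO full-reaction wells (0%) | Times: Enzyme reaction 120 min at 25 °C after 20 min preincubation | Reagent: Human ARF1(Δ1-17)-GTP substrate | Measured by: Tracer-displacement fluorescence polarization with EDTA stop, 620/688 nm | Measure: Percent inhibition of Arfgap1-stimulated GTP hydrolysis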
SMARCA2 act conf: confirmation of SMARCA2 (BRM) function activators; activation, % at 9.1 µM; shares compounds with SMARCA2 act; 30% of 3,500 active; MG213 cells, MMTV-luciferase with dexamethasone, luminescence, overnight; MG213 cells expressing E1A, Rb sequestered; DMSO wells 0%, reference activator 100%;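 active = activation above its plate's cutoff, the mean activation of tested wells plus 3 SD, cut at about 7.9% in these data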
GAL4-VP16 Luc: activates GAL4-VP16 luciferase, flagging SMARCA2 activator hits; activation, % at 9.1 µM; HEK293 GAL4-VP16 pG5luc reporter, luciferase luminescence; scaled: DMSO wells 0%, SAHA wells 100%; shares compounds with SMARCA2 act; 41% of 3,500 active; AID 686939;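 active = activation above the solvent-only control well mean plus 3 SD, averaged across control plates, cut at about 5.2% in these data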
Large screens that a line does not name were inactive (follow-up assays come after a bar, where shown); ! = not confirmed by another sample.

CCCOc1ccc(-c2cn3ccccc3n2)cc1	SMARCA2 act 8.2 (no result: esBAF inh) | SMARCA2 act conf inactive | GAL4-VP16 Luc 9.7
O=C(Nc1ccccc1F)c1ccc2snnc2c1	none
COCCNC(=O)/C(C#N)=C/c1ccc2c(c1)OCO2	SMARCA2 act 9.1 | SMARCA2 act conf inactive | GAL4-VP16 Luc inactive
CN(C)C(=O)c1cccc(-c2ccc3c(c2)[C@H]2[C@H](CCN2Cc2ccccc2F)[C@H](CO)N3)c1	none (no result: ASAP1 inh, SMARCA2 act, ARFGAP1 inhibitor)
CCCN1[C@@H]2Cn3c(ccc(-c4ccccc4F)c3=O)[C@H]1[C@@H](C(=O)NCC)[C@@H]2CO	none (no result: ASAP1 inh, SMARCA2 act, ARFGAP1 inhibitor)
COc1cccc(NC(=O)N[C@@H]2CC[C@@H](CC(=O)NCc3ccccn3)O[C@H]2CO)c1	none (no result: ASAP1 inh, SMARCA2 act, ARFGAP1 inhibitor)
CCC(=O)Nc1ccc2c(c1)C(=O)N(C)C[C@H](OC)[C@H](C)CN(C(=O)c1ccncc1)[C@H](C)CO2	none (no result: ASAP1 inh, SMARCA2 act, ARFGAP1 inhibitor)
CN1CCN(C(=O)C[C@H]2C[C@H]3c4cc(NS(C)(=O)=O)ccc4O[C@H]3[C@@H](CO)O2)CC1	none (no result: ASAP1 inh, SMARCA2 act, ARFGAP1 inhibitor)
C[C@H]1CN([C@@H](C)CO)C(=O)c2ccccc2-c2ccccc2CO[C@H]1CN(C)C(=O)CCN(C)C	none (no result: ASAP1 inh, SMARCA2 act, ARFGAP1 inhibitor)
COc1cc(/C=C(\C#N)c2nc3ccccc3[nH]2)cc(OC)c1O	SMARCA2 act 8.2 (no result: esBAF inh) | SMARCA2 act conf inactive | GAL4-VP16 Luc 5.7
COc1cccc(NC(=O)N[C@@H]2CC[C@H](CC(=O)Nc3ccccc3)O[C@H]2CO)c1	none (no result: ASAP1 inh, SMARCA2 act, ARFGAP1 inhibitor)
CC(=O)NC(=O)c1ccc(-c2ccc(Cl)cc2)o1	SMARCA2 act 8.5 | SMARCA2 act conf inactive | GAL4-VP16 Luc inactive
CCc1ccccc1NC(=O)C1CCCN1S(=O)(=O)c1ccc2c(c1)n(C)c(=O)c(=O)n2C (stereo not drawn)	SMARCA2 act 8.0 | SMARCA2 act conf inactive | GAL4-VP16 Luc inactive
CN1CCN(C(=O)C[C@@H]2CC[C@@H]3[C@H](COC[C@H](O)CN3CC3CC3)O2)CC1	none (no result: ASAP1 inh, SMARCA2 act, ARFGAP1 inhibitor)
N#Cc1c2ccc([N+](=O)[O-])cc2[n+]([O-])n1-c1ccccc1	SMARCA2 act 8.5 | SMARCA2 act conf 13 | GAL4-VP16 Luc 8.9
C[C@H](CO)N1C[C@H](C)[C@H](CN(C)Cc2ccccc2)Oc2ccc(NC(=O)Nc3ccc(C(F)(F)F)cc3)cc2C1=O	none (no result: ASAP1 inh, SMARCA2 act, ARFGAP1 inhibitor)
COc1ccc(N2CC(C(=O)Nc3ccc(S(=O)(=O)Nc4nccs4)cc3)CC2=O)cc1 (stereo not drawn)	none (no result: esBAF inh)
CC(C)C#Cc1cnc2c(c1)C(=O)N([C@@H](C)CO)C[C@@H](C)[C@@H](CN(C)C(=O)C1CCC1)O2	none (no result: ASAP1 inh, SMARCA2 act, ARFGAP1 inhibitor)
CCOC(=O)C1CN(S(C)(=O)=O)c2cc(CC(=O)OC)ccc2O1 (stereo not drawn)	SMARCA2 act 8.2 (no result: esBAF inh) | SMARCA2 act conf inactive | GAL4-VP16 Luc inactive
COc1ccc(OCCN2CCC(C(=O)NC(c3ccc(F)cc3)c3ccc4ccccc4n3)CC2)cc1 (stereo not drawn)	SMARCA2 act 9.6 | SMARCA2 act conf inactive | GAL4-VP16 Luc inactive
Cc1cccc(NC(=S)NNC(=O)c2csc(C)c2)c1	SMARCA2 act 9.2 (no result: esBAF inh) | SMARCA2 act conf 8.0 | GAL4-VP16 Luc 7.5
C[C@H]1CCCCO[C@@H](CN(C)C(=O)Nc2ccc(F)cc2)[C@@H](C)CN([C@@H](C)CO)C(=O)c2cc(NS(=O)(=O)c3ccc(Cl)cc3)ccc2O1	none (no result: ASAP1 inh, SMARCA2 act, ARFGAP1 inhibitor)
CCOC(=O)C1=C(C)N=c2s/c(=C/c3ccc(OCC(=O)O)cc3)c(=O)n2C1c1cc(OC)c(OC)c(OC)c1 (stereo not drawn)	SMARCA2 act 9.1 | SMARCA2 act conf inactive | GAL4-VP16 Luc inactive
Nc1ccccc1C(=O)NCc1ccc(Cl)cc1	SMARCA2 act 8.1 (no result: esBAF inh) | SMARCA2 act conf inactive | GAL4-VP16 Luc inactive
O=C(COc1ccccc1Cl)NCCc1ccc2c(c1)OCCO2	SMARCA2 act 11 (no result: esBAF inh) | SMARCA2 act conf inactive | GAL4-VP16 Luc inactive
C[C@@H]1CCCCO[C@H](CN(C)Cc2ccc(C(=O)O)cc2)[C@@H](C)CN([C@@H](C)CO)C(=O)c2cc(NC(=O)Nc3ccc4c(c3)OCO4)ccc2O1	none (no result: ASAP1 inh, SMARCA2 act, ARFGAP1 inhibitor)
CO[C@H]1CN(C)C(=O)c2ccc(NC(=O)C3CCC3)cc2OC[C@@H](C)N(Cc2ccncc2)C[C@@H]1C	none (no result: ASAP1 inh, SMARCA2 act, ARFGAP1 inhibitor)
CCC(=O)Nc1cc(Cl)ccc1C(=O)O	SMARCA2 act 9.4 | SMARCA2 act conf inactive | GAL4-VP16 Luc inactive
Cc1cc(NC(=O)CCCS(=O)(=O)c2nc(-c3cccs3)cc(C(F)(F)F)n2)no1	none (no result: esBAF inh)
CCCC#Cc1ccc([C@H]2[C@@H](C#N)N(S(=O)(=O)c3cccc(F)c3)[C@@H]2CO)cc1	none (no result: ASAP1 inh, SMARCA2 act, ARFGAP1 inhibitor)
CCC(=O)Nc1ccc2c(c1)C(=O)N(C)C[C@@H](OC)[C@@H](C)CN(C(=O)CN1CCOCC1)[C@H](C)CO2	none (no result: ASAP1 inh, SMARCA2 act, ARFGAP1 inhibitor)
CC(Nc1nc(-c2ccncc2)nc2ccccc12)c1ccccc1 (stereo not drawn)	none
O=C(CC1C(=O)CCCC1=O)c1ccccc1	SMARCA2 act 8.6 (no result: esBAF inh) | SMARCA2 act conf 8.1 | GAL4-VP16 Luc inactive
Cc1noc(NS(=O)(=O)c2ccc(N/C=C\C(=O)c3ccc(F)cc3)cc2)c1C	SMARCA2 act 10 (no result: esBAF inh) | SMARCA2 act conf inactive | GAL4-VP16 Luc inactive
COC(=O)c1ccc(/C=N\N2CCN(c3ccccc3)CC2)cc1	none
CC(C)N1CCC(N2CCN(Cc3ccc(-c4ccc(Cl)cc4)o3)CC2CCO)CC1 (stereo not drawn)	SMARCA2 act 9.9 | SMARCA2 act conf inactive | GAL4-VP16 Luc inactive
C[C@H](CO)N1C[C@H](C)[C@H](CN(C)C(=O)Nc2ccc(C(F)(F)F)cc2)Oc2ncc(C#C[C@@H](C)O)cc2C1=O	none (no result: ASAP1 inh, SMARCA2 act, ARFGAP1 inhibitor)
O=C(O)CCS(=O)(=O)c1nc(-c2cccs2)cc(C(F)(F)F)n1	SMARCA2 act 13 | SMARCA2 act conf inactive | GAL4-VP16 Luc inactive
Cc1ccc(S(=O)(=O)NC(=O)NC(C)c2ccc(F)cc2)cc1 (stereo not drawn)	SMARCA2 act 8.0 | SMARCA2 act conf inactive | GAL4-VP16 Luc inactive
Cc1ccsc1/C=N/NC(=O)c1sccc1C	SMARCA2 act 11 | SMARCA2 act conf 12 | GAL4-VP16 Luc 11
Cc1cc(C(=O)c2cccs2)c(N)s1	SMARCA2 act 8.9 | SMARCA2 act conf inactive | GAL4-VP16 Luc inactive
CSc1nc2c([nH]1)c(=S)n(C)c(=O)n2C	SMARCA2 act 8.4 | SMARCA2 act conf 9.0 | GAL4-VP16 Luc inactive
COc1ccc2oc(C(=O)OCC(=O)N3CCCC(C)C3)c(C)c2c1 (stereo not drawn)	none
CCN(CC)Cc1cc(Nc2ccnc3cc(Cl)ccc23)ccc1O	SMARCA2 act 8.2 | SMARCA2 act conf 20.4! | GAL4-VP16 Luc inactive
Cc1cc(NC(=O)c2ccc([N+](=O)[O-])o2)ccc1NC(=O)c1ccco1	SMARCA2 act 10.1 (no result: esBAF inh) | SMARCA2 act conf 17.7 | GAL4-VP16 Luc inactive
CCCC(CCC)=NNC(=O)c1ccccc1F	SMARCA2 act 8.2 | SMARCA2 act conf inactive | GAL4-VP16 Luc inactive
CO[C@H]1CN(C)C(=O)c2cc(NC(C)=O)ccc2OC[C@@H](C)N(Cc2ccccn2)C[C@H]1C	none (no result: ASAP1 inh, SMARCA2 act, ARFGAP1 inhibitor)
c1ccc2c(NCCCN3CCOCC3)c3ccccc3nc2c1	SMARCA2 act 15 (no result: esBAF inh) | SMARCA2 act conf 28 | GAL4-VP16 Luc inactive

Screening results from PubChem.
